Reference: ChEMBL document CHEMBL1155292, “Synthesis, analgesic and anti-inflammatory activities evaluation of some bi-, tri- and tetracyclic condensed pyrimidines” (Eur J Med Chem, 2009)

Columns and labels:
Mus musculus [1] = assay: Analgesic activity in albino mouse assessed as decrease in acetic acid-induced writhing at 8.45 mg/kg, po administered 1 hr prior to acetic acid challenge relative to control; type: functional
How it was run: (§1)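 Albino mice of either sex, 18–22 g, six per group. Test agents suspended in saline with a few drops of Tween 80 and given by oral stomach tube; controls handled identically without drug. After 1 h, 0.3 ml of 1% acetic acid ip. Writhing contractions counted for 30 min, starting 5 min after injection. % protection versus control mean; mean ± SEM; one-way ANOVA with post hoc test.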

Rattus norvegicus [2] = assay: Antiinflammatory activity in albino rat assessed as inhibition of carrageenan-induced paw edema at 0.029 mmol/kg, po after 4 hrs relative to indomethacin; type: functional
How it was run: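 Rat carrageenan paw edema: oral 0.029 mmol/kg in saline/Tween 80, 1 h before subplantar 0.1 ml 1% carrageenan into the right hind paw; six rats per group. Potency is % inhibition of the test compound divided by % inhibition of indomethacin at 4 h.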

Rattus norvegicus [3] = assay: Antiinflammatory activity in albino rat assessed as inhibition of carrageenan-induced paw edema at 0.029 mmol/kg, po after 2 hrs relative to control; type: functional
How it was run: (§2)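 Adult albino rats of either sex, 120–150 g, six per group. Compounds at 0.029 mmol/kg suspended in saline with a few drops of Tween 80 and given by oral stomach tube. After 1 h, 0.1 ml of freshly prepared 1% carrageenan in saline injected subplantar into the right hind paw. Paw thickness measured at 1–4 h; % edema inhibition versus control; mean ± SEM; ANOVA.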

Rattus norvegicus [4] = assay: Antiinflammatory activity in albino rat assessed as inhibition of carrageenan-induced paw edema at 0.029 mmol/kg, po after 1 hr relative to control; type: functional; how it was run: as §2
Rattus norvegicus [5] = assay: Gastrointestinal toxicity in albino rat assessed as ulcerogenic index at 0.029 mmol/kg, po after 5 hrs; type: organism-based; conditions: in vivo
How it was run: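 Adult albino rats of either sex (120–150 g), 6 per group, got the test compounds orally by stomach tube as a suspension in saline with a few drops of tween 80. They were the same rats used in the carrageenan paw-edema test. Stomachs were then opened along the great curvature and examined for lesions or bleeding. Ulceration was recorded as the number of rats with ulcers out of 6.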

Rattus norvegicus [6] = assay: Antiinflammatory activity in albino rat assessed as inhibition of carrageenan-induced paw edema at 0.029 mmol/kg, po after 3 hrs relative to control; type: functional; how it was run: as §2
Rattus norvegicus [7] = assay: Antiinflammatory activity in albino rat assessed as inhibition of carrageenan-induced paw edema at 0.029 mmol/kg, po after 4 hrs relative to control; type: functional; how it was run: as §2
Mus musculus [8] = assay: Analgesic activity in albino mouse assessed as decrease in acetic acid-induced writhing at 10.45 mg/kg, po administered 1 hr prior to acetic acid challenge relative to control; type: functional; how it was run: as §1
Mus musculus [9] = assay: Analgesic activity in albino mouse assessed as decrease in acetic acid-induced writhing at 8.94 mg/kg, po administered 1 hr prior to acetic acid challenge relative to control; type: functional; how it was run: as §1
Mus musculus [10] = assay: Analgesic activity in albino mouse assessed as decrease in acetic acid-induced writhing at 7.63 mg/kg, po administered 1 hr prior to acetic acid challenge relative to control; type: functional; how it was run: as §1
Mus musculus [11] = assay: Analgesic activity in albino mouse assessed as decrease in acetic acid-induced writhing at 8.59 mg/kg, po administered 1 hr prior to acetic acid challenge relative to control; type: functional; how it was run: as §1
Mus musculus [12] = assay: Analgesic activity in albino mouse assessed as decrease in acetic acid-induced writhing at 2 mg/kg, po administered 1 hr prior to acetic acid challenge; type: functional; how it was run: as §1
Mus musculus [13] = assay: Analgesic activity in albino mouse assessed as decrease in acetic acid-induced writhing at 0.8 mg/kg, po administered 1 hr prior to acetic acid challenge; type: functional; how it was run: as §1
Mus musculus [14] = assay: Analgesic activity in albino mouse assessed as decrease in acetic acid-induced writhing at 0.4 mg/kg, po administered 1 hr prior to acetic acid challenge; type: functional; how it was run: as §1
Mus musculus [15] = assay: Analgesic activity in albino mouse assessed as decrease in acetic acid-induced writhing at 8 mg/kg, po administered 1 hr prior to acetic acid challenge; type: functional; how it was run: as §1
Mus musculus [16] = assay: Analgesic activity in albino mouse assessed as decrease in acetic acid-induced writhing at 1 mg/kg, po administered 1 hr prior to acetic acid challenge; type: functional; how it was run: as §1
Mus musculus [17] = assay: Analgesic activity in albino mouse assessed as decrease in acetic acid-induced writhing at 8.68 mg/kg, po administered 1 hr prior to acetic acid challenge relative to control; type: functional; how it was run: as §1
Mus musculus [18] = assay: Analgesic activity in po dosed albino mouse assessed as decrease in acetic acid-induced writhing administered 1 hr prior to acetic acid challenge; type: functional, organism-based; how it was run: as §1
Mus musculus [19] = assay: Analgesic activity in albino mouse assessed as decrease in acetic acid-induced writhing at 4 mg/kg, po administered 1 hr prior to acetic acid challenge; type: functional; how it was run: as §1
Mus musculus [20] = assay: Analgesic activity in albino mouse assessed as decrease in acetic acid-induced writhing at 11.75 mg/kg, po administered 1 hr prior to acetic acid challenge relative to control; type: functional; how it was run: as §1
Mus musculus [21] = assay: Analgesic activity in albino mouse assessed as decrease in acetic acid-induced writhing at 11.49 mg/kg, po administered 1 hr prior to acetic acid challenge relative to control; type: functional; how it was run: as §1
Mus musculus [22] = assay: Analgesic activity in albino mouse assessed as decrease in acetic acid-induced writhing at 9 mg/kg, po administered 1 hr prior to acetic acid challenge relative to control; type: functional; how it was run: as §1

CCCn1cnc2c(c1=N)C1CCCN1C(=S)N2CC (stereo unspecified)
inhibition in vivo at 8.45 mg/kg (Mus musculus [1]): 77.2%
relative potency at 29 µmol/kg (Rattus norvegicus [2]): 0.24
inhibition in vivo at 29 µmol/kg (Rattus norvegicus [3]): 15.7%
inhibition in vivo at 29 µmol/kg (Rattus norvegicus [4]): 13.5%
UI (Rattus norvegicus [5]): Non-toxic
inhibition in vivo at 29 µmol/kg (Rattus norvegicus [6]): 9.37%
inhibition in vivo at 29 µmol/kg (Rattus norvegicus [7]): 6.82%

O=C1NC(c2ccccc2)NC2=C1C1CCCN1C(=O)N2c1ccccc1 (stereo unspecified)
relative potency at 29 µmol/kg (Rattus norvegicus [2]): 0.38
inhibition in vivo at 29 µmol/kg (Rattus norvegicus [3]): 12.4%
inhibition in vivo at 29 µmol/kg (Rattus norvegicus [4]): 4.47%
inhibition in vivo at 29 µmol/kg (Rattus norvegicus [6]): 11.5%
inhibition in vivo at 29 µmol/kg (Rattus norvegicus [7]): 10.6%
inhibition in vivo at 10.45 mg/kg (Mus musculus [8]): 77.7%

CCCC/N=c1/c(C#N)c2n(c(=O)n1-c1ccccc1)CCC2
inhibition in vivo at 8.94 mg/kg (Mus musculus [9]): 88.7%
relative potency at 29 µmol/kg (Rattus norvegicus [2]): 0.81
inhibition in vivo at 29 µmol/kg (Rattus norvegicus [3]): 24%
inhibition in vivo at 29 µmol/kg (Rattus norvegicus [4]): 11.2%
UI (Rattus norvegicus [5]): Non-toxic
inhibition in vivo at 29 µmol/kg (Rattus norvegicus [6]): 19.4%
inhibition in vivo at 29 µmol/kg (Rattus norvegicus [7]): 22.4%

CCN1C(=S)N2CCCC2c2c1ncn(C)c2=N (stereo unspecified)
inhibition in vivo at 7.63 mg/kg (Mus musculus [10]): 97.6%
relative potency at 29 µmol/kg (Rattus norvegicus [2]): 0.36
inhibition in vivo at 29 µmol/kg (Rattus norvegicus [3]): 14.1%
inhibition in vivo at 29 µmol/kg (Rattus norvegicus [4]): 11.2%
UI (Rattus norvegicus [5]): Non-toxic
inhibition in vivo at 29 µmol/kg (Rattus norvegicus [6]): 11.5%
inhibition in vivo at 29 µmol/kg (Rattus norvegicus [7]): 9.93%

N#Cc1c2n(c(=O)n(-c3ccccc3)/c1=N\CCO)CCC2
relative potency at 29 µmol/kg (Rattus norvegicus [2]): 1
inhibition in vivo at 8.59 mg/kg (Mus musculus [11]): 87.8%
inhibition in vivo at 29 µmol/kg (Rattus norvegicus [3]): 22.3%
inhibition in vivo at 29 µmol/kg (Rattus norvegicus [4]): 5.6%
UI (Rattus norvegicus [5]): Non-toxic
inhibition in vivo at 29 µmol/kg (Rattus norvegicus [6]): 25.9%
inhibition in vivo at 29 µmol/kg (Rattus norvegicus [7]): 27.3%

N#CC1=C(NCCN)N(c2ccccc2)C(=O)N2CCCC12 (stereo unspecified)
inhibition in vivo at 2 mg/kg (Mus musculus [12]): 94.4%
inhibition in vivo at 0.8 mg/kg (Mus musculus [13]): 81.3%
relative potency at 29 µmol/kg (Rattus norvegicus [2]): 0.61
inhibition in vivo at 0.4 mg/kg (Mus musculus [14]): 49.4%
inhibition in vivo at 8 mg/kg (Mus musculus [15]): 96.4%
inhibition in vivo at 29 µmol/kg (Rattus norvegicus [3]): 27.3%
inhibition in vivo at 29 µmol/kg (Rattus norvegicus [4]): 15.7%
inhibition in vivo at 1 mg/kg (Mus musculus [16]): 90.6%
inhibition in vivo at 8.68 mg/kg (Mus musculus [17]): 96.3%
IC50 (Mus musculus [18]): 0.402 mg/kg
inhibition in vivo at 4 mg/kg (Mus musculus [19]): 96%
inhibition in vivo at 29 µmol/kg (Rattus norvegicus [6]): 25.9%
inhibition in vivo at 29 µmol/kg (Rattus norvegicus [7]): 16.9%

O=C1NC(c2ccc([N+](=O)[O-])cc2)NC2=C1C1CCCN1C(=O)N2c1ccccc1 (stereo unspecified)
inhibition in vivo at 11.75 mg/kg (Mus musculus [20]): 94.6%
relative potency at 29 µmol/kg (Rattus norvegicus [2]): 0.7
inhibition in vivo at 29 µmol/kg (Rattus norvegicus [3]): 14.1%
inhibition in vivo at 29 µmol/kg (Rattus norvegicus [4]): 1.1%
inhibition in vivo at 29 µmol/kg (Rattus norvegicus [6]): 14.4%
inhibition in vivo at 29 µmol/kg (Rattus norvegicus [7]): 19.2%

N#Cc1c2n(c(=O)n(-c3ccccc3)/c1=N/c1cccc(C(F)(F)F)c1)CCC2
inhibition in vivo at 11.49 mg/kg (Mus musculus [21]): 63.8%
relative potency at 29 µmol/kg (Rattus norvegicus [2]): 0.34
inhibition in vivo at 29 µmol/kg (Rattus norvegicus [3]): 7.44%
inhibition in vivo at 29 µmol/kg (Rattus norvegicus [4]): 8.97%
inhibition in vivo at 29 µmol/kg (Rattus norvegicus [6]): 8.63%
inhibition in vivo at 29 µmol/kg (Rattus norvegicus [7]): 9.31%

CCO/C=N/C1=C(C#N)C2CCCN2C(=O)N1c1ccccc1 (stereo unspecified)
relative potency at 29 µmol/kg (Rattus norvegicus [2]): 0.18
inhibition in vivo at 9 mg/kg (Mus musculus [22]): 69.8%
inhibition in vivo at 29 µmol/kg (Rattus norvegicus [3]): 9.12%
inhibition in vivo at 29 µmol/kg (Rattus norvegicus [4]): 22.4%
UI (Rattus norvegicus [5]): Non-toxic
inhibition in vivo at 29 µmol/kg (Rattus norvegicus [6]): 5.78%
inhibition in vivo at 29 µmol/kg (Rattus norvegicus [7]): 4.96%
